Structures are written as SMILES. Activity calls are given as the source filed them. The calls are words filed in the database; no cut-off is given here.

The values that follow come from ChEMBL document CHEMBL4680165, “β-Lactams with antiproliferative and antiapoptotic activity in breast and chemoresistant colon cancer cells” (Eur J Med Chem, 2020).

The nature of series [1]: Selectivity index, ratio of IC50 for human MCF7 cells to IC50 for human HT-29 cells assessed as reduction in cell viability after 72 hrs by alamar blue assay. Format: functional. (The colour change of resazurin is a common sign of viable cells or microbes.)
Series [2] has as its system UDP-glucuronosyltransferases (UGTs). The series is described as follows: Metabolic stability in human liver microsomes assessed as UGT-mediated N-glucuronidation by measuring intrinsic clearance at 3 uM measured up to 45 mins by LC-MS/MS analysis. Format: ADME. The note with it: microsomes, 0.75 h, 3 µM. The method, boiled down:
(§1)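 Pooled human liver microsomes (0.5 mg/mL protein final) with alamethicin (25 µg/mg) in 0.1 M phosphate pH 7.4, compound 3 µM final (0.25% DMSO), preincubated 37 °C. Reaction started with UDPGA (1 mM final). Sampled at 0, 5, 15, 30, 45 min into methanol, analysed by LC-MS/MS. Minus-UDPGA control run 45 min. Single incubations; t½ and CLint taken from the elimination rate constant.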
Background: Liver microsomes are vesicles of endoplasmic reticulum, rich in cytochrome P450 enzymes.

Series [3] has as its system MCF7. The series is described as follows: Antiproliferative activity against human MCF7 cells assessed as reduction in cell viability after 72 hrs by alamar blue assay. It is filed as functional, cell-based. The note with it: MCF7, 72 h. The method, boiled down:
(§2)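 Cells seeded at 5 x 10^3/well (MCF-7) or 1 x 10^4/well (HT-29, HEK-293T) and treated after 24 h with serial dilutions (0.001-100 µM) in 1% v/v ethanol vehicle. Alamar Blue 10% v/v added at 72 h, then 3-5 h at 37 °C in the dark; fluorescence ex 530/em 590 nm. Viability relative to vehicle; IC50 from dose-response curves; mean of three experiments in triplicate.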

For series [4], the species on record is Bos taurus. Briefly: Inhibition of bovine brain tubulin polymerization at 10 uM measured at 30 sec interval for 30 mins in presence of GTP by turbidimetry-based spectrophotometric method.
Series [5] relates to HT-29. The series is described as follows: Antiproliferative activity against human HT-29 cells assessed as reduction in cell viability after 72 hrs by alamar blue assay. Format: functional, cell-based. The settings on record: HT-29, 72 h. The method, boiled down: as §2
The test system of series [6] is UDP-glucuronosyltransferases (UGTs). Briefly: Metabolic stability in human liver microsomes assessed as UGT-mediated N-glucuronidation by measuring half life at 3 uM measured up to 45 mins by LC-MS/MS analysis. Format: ADME. The settings on record: microsomes, 0.75 h, 3 µM. A digest of the protocol:
as §1

Series [7] concerns the target T1, Tubulin (Homo sapiens) (UniProt P68371+Q9H4B7+P0DPH7+P68366+Q13509+Q71U36+P04350+Q3ZCM7+P07437+P68363+Q9BQE3+Q6PEY2+Q13885+Q9BVA1+Q9BUF5). Briefly: Binding affinity to tubulin in human MCF7 cells assessed as inhibition of tubulin-EBI adduct formation preincubated for 2 hrs followed by EBI addition and measured after 1.5 hrs by Western blotting analysis. It is filed as cell-based. The settings on record: time 3.5 hrs. The method, boiled down:
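MCF-7 cells (5 × 10^4/well) were incubated overnight, then given vehicle (0.1% v/v ethanol) or compound at 10 µM for 2 h. Selected wells then received EBI (100 µM) for 1.5 h. Cells were washed in ice-cold PBS, lysed in Laemmli buffer and run on SDS-PAGE. Blots were probed for β-tubulin and the β-tubulin–EBI adduct, with GAPDH as loading control. Three independent experiments.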

Series [8] is described as follows: Half life of the compound in phosphate buffer at pH 9 by HPLC analysis. Format: physicochemical. The method, boiled down:
(§3)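 Compound stock was 1 mg/mL in mobile phase; 30 µL was diluted into 1 mL phosphate buffer (pH 4, 7.4 or 9) and held at 37 °C. Samples were taken at 0, 5, 30 and 60 min, then hourly to 24 h. Analysis was reverse-phase C18 HPLC with acetonitrile/water mobile phase at 1 mL/min and detection at 254 nm.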

Series [9] in a line: Half life of the compound in phosphate buffer at pH 7.4 by HPLC analysis. It is filed as physicochemical. A digest of the protocol:
as §3

Series [10] can be described thus: Half life of the compound in phosphate buffer at pH 4 by HPLC analysis. It is filed as physicochemical. A digest of the protocol: as §3
Series [11] deals with HT-29. Briefly: Antiangiogenic activity in human HT29 cells assessed as reduction in IL-1alpha secretion at 5 uM after 24 hrs by ELISA. It is filed as functional, cell-based. A digest of the protocol: (§4)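 HT-29 cells at 5 x 10^4 per well, cultured 24 h and then exposed to 5 µM compound. Conditioned medium collected on ice and stored at -80 °C. Cytokines and angiogenic, vascular-injury and chemokine factors measured by multiplex panels with overnight supernatant incubation (Angiogenesis Panel 1 and Vascular Injury Panel 2 same day). Medium undiluted except 1:4 for Vascular Injury Panel 2. Secretion normalised to lysate protein by BCA.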
For orientation: An ELISA detects its analyte on a solid surface through an enzyme-linked reagent.

Series [12] relates to HT-29. The series is described as follows: Antiangiogenic activity in human HT29 cells assessed as reduction in VEGF secretion at 5 uM after 24 hrs by ELISA. Format: functional, cell-based. The method, boiled down:
as §4

For series [13], the system named is HT-29. The series is described as follows: Antiangiogenic activity in human HT-29 cells assessed as increase in IL-1RA secretion at 5 uM after 24 hrs by ELISA. It is filed as functional, cell-based. A digest of the protocol: as §4
Series [14] relates to HT-29. Briefly: Antiangiogenic activity in human HT29 cells assessed as reduction in IL-1beta secretion at 5 uM after 24 hrs by ELISA. Format: functional, cell-based. A digest of the protocol: as §4
Series [15] has as its target T1, Tubulin (Homo sapiens). The series is described as follows: Induction of microtubule depolymerization in human MCF7 cells at 1 uM after 16 hrs by immunofluorescence staining based confocal microscopic analysis. Format: cell-based.

Broadly, the IC50 is the concentration that inhibits the measured activity by half. For the compound `COc1ccc(/C=C\c2cc(OC)c(OC)c(OC)c2)cc1O` [COMBRETASTATIN A4], the “Ratio IC50” value in series [1] came to 0.001. In addition, the CLH in [2] worked out at 645 µL/min/mg. Further, the IC50 in [3] worked out at 4 nM; in [5] it was 4160 nM. The inhibition entry in [4] is “Active”. Also, the t1/2 in series [6] stood at 2.71 min. In addition, the outcome in series [7] was Active.

For orientation: half-life means how long it takes for the measured level to halve. Read a high half-life as slow decline. As for `COc1ccc([C@H]2[C@H](Oc3ccccc3)C(=O)N2c2cc(OC)c(OC)c(OC)c2)cc1Cl`, the “Ratio IC50” value in series [1] amounted to 1.37. Further, the half-life in [8], in series [9] and in series [10] was more than 15 h in each case. For the same compound, the IC50 in series [3] came out at 430 nM; in series [5] it was 314 nM.

For `COc1ccc([C@H]2[C@H](N)C(=O)N2c2cc(OC)c(OC)c(OC)c2)cc1Cl`, the “Ratio IC50” value in series [1] is 0.84. For the same compound, the half-life in series [8], in [9] and in [10] was more than 24 h throughout. Besides, the IC50 in series [3] was determined as 141 nM; in [5] it was 167 nM.

On to `COc1ccc([C@H]2CC(=O)N2c2cc(OC)c(OC)c(OC)c2)cc1F`, for which the “Ratio IC50” value in series [1] was determined as 1.47. In addition, the half-maximal inhibitory concentration (IC50) stood at 22 nM in [3] and 15 nM in [5]. Moreover, the outcome in [11], in series [12] and in [14] was inactive. For the same compound, the result in [13] was Active.

`COc1ccc([C@H]2[C@H](c3ccccc3)C(=O)N2c2cc(OC)c(OC)c(OC)c2)cc1I`: the “Ratio IC50” value in series [1] was determined as 1.83. For the same compound, the half-life in series [8] was 5 h; in series [9] it was 14 h; in series [10], 15 h. Moreover, the IC50 was found to be 648 nM in [3] and 355 nM in series [5].

Consider `COc1ccc([C@H]2[C@H](c3ccccc3)C(=O)N2c2cc(OC)c(OC)c(OC)c2)cc1O`, for which the “Ratio IC50” value in [1] amounted to 0.01. Further, the IC50 is 4 nM in series [3] and 430 nM in [5]. Besides, the result in series [11], in series [12] and in series [14] was inactive. In addition, the outcome in series [13] was Active.

Take `COc1ccc([C@H]2[C@H](O)C(=O)N2c2cc(OC)c(OC)c(OC)c2)cc1Cl`: the “Ratio IC50” value in series [1] worked out at 0.67. For the same compound, the results for the IC50 in [3] and in [5] were 12 nM and 18 nM, respectively. For the same compound, the inhibition entry in series [4] is “Active”.

Consider `CC(=O)O[C@H]1C(=O)[C@@]2(C)[C@H]([C@H](OC(=O)c3ccccc3)[C@]3(O)C[C@H](OC(=O)[C@H](O)[C@@H](NC(=O)c4ccccc4)c4ccccc4)C(C)=C1C3(C)C)[C@]1(OC(C)=O)CO[C@@H]1C[C@@H]2O`, for which the result in series [15] was Active.
